Paper PMC2193521 (The Journal of Experimental Medicine, 2001)
Entries after “also recorded” stand apart in the source; their conditions may differ.

Legend:
[1] = system: m6 TCR; assay type: binding, mouse; settings: calculated from the flow cytometry kd, room temperature
How it was run: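 T2-Ld cells (human lymphoblastoid line expressing Ld, ~3 × 10^6/ml) were loaded with peptide (~1–10 μM final) for 2 h at 37°C. They were stained for 30 min with full-length m6 TCR Drosophila supernatant, washed, and held at room temperature in PBS/1% BSA with F23.2 IgG (~300 μg/ml) as competitor. At timed points, ice-cold washes were done and residual TCR was detected by F23.1-biotin/SAv:PE flow cytometry. n = 2–3.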

[2] = system: m6 TCR; test: SPR of TCR binding to immobilized null MCMV/L^d/Ig; set-up: species or system mouse; settings: PBS, 25°C
How it was run: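 MCMV-loaded Ld/IgG1 fusion (peptide at 100-fold molar excess, pH 6.5, 37°C 1.5 h; refolded pH 7.4, 4°C 24 h; G-200 repurified) was captured on a CM5 chip coated with rabbit anti-mouse IgG. Drosophila-expressed His6 soluble m6 TCR, Ni-NTA and gel-filtration purified, was injected at several concentrations at 30 μl/min. Responses were blank-surface subtracted; regeneration used 10 mM glycine, pH 1.5.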

| Substance | t1/2 of m6 TCR on cell-bound peptide/L^d [1] | TCR binding to peptide/L^d/Ig immobilized on the chip [2] |
| --- | --- | --- |
| QL9-M5: QL9 variant containing a position five (Phe) substitution (QLSPMPFDL) | 140 s | – |
| YPHFMPTNL [MCMV] | – | not observed; also recorded: undetectable |
| QL9-Y5: QL9 variant with a Tyr substitution for the Phe at position 5 (QLSPYPFDL) | 1,180 s | – |
